PTPN22 inh 2: blocks human PTPN22 phosphatase activity. recombinant LYP catalytic domain, DiFMUP fluorescence. AID 640. actives 0.21% (n = 96,000). inhibition, % at 2 µM;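 active means inhibition at 2 µM at or above a set limit, the screen mean plus 3 SD, cut at about 24% in these data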;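 further: 0% = DMSO with enzyme and 100% = enzyme fully blocked by orthovanadate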
HIV Rev-RRE inh: inhibitors of HIV-1 Rev-RRE RNA interaction; actives 0.79% (n = 97,000); Rev peptide-RRE RNA binding, FRET; inhibition, % at 8 µM; P05866;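 active means inhibition above the screen-wide mean plus 3 SD, cut at about 35% in these data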;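 further: 0% = median DMSO wells and 100% = median Neomycin B control wells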
Target sequence (P05866 whole entry, looked up): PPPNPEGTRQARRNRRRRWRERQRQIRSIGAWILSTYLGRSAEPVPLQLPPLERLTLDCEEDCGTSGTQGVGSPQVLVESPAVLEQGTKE
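Test system: Cy5-tagged RRE RNA duplex with fluorescein-tagged Rev peptide | Read-out: % inhibition of FRET ratio versus controls | Probe or stimulus: Labelled Rev peptide | Incubation: 5 min RNA-compound premix plus 15 min binding step, 25 °C | Technique: FRET fluorescence readout | Benchmarks: DMSO low control, neomycin B high control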
EphB4 antag: EphB4-ephrin-B2 interaction antagonism; EphB4 LBD / TNYL-RAW-Alexa532 peptide, fluorescence polarization; inhibition, % at 7 µM; actives 0.15% (n = 97,000);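 active means inhibition above the screen-wide mean inhibition plus 3 SD, cut at about 15% in these data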;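 further: 0% = DMSO wells and 100% = excess unlabeled TNYL-RAW peptide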
PTPN22 act: activators of human LYP (PTPN22) phosphatase | activation, % at 2 µM | AID 697 | recombinant LYP, DiFMUP fluorescence; 0 = plate median, 100 = signal doubled | actives 0.11% (n = 96,000) | Q9Y2R2;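 active means activation at 2 µM above a set limit, the mean plus 5 SD, cut at about 37% in these data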
PLK1 PBD inh: blocks phosphopeptide binding to human Plk1 polo box domain; Plk1 PBD phosphopeptide binding, fluorescence polarization; inhibition, %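 (tested at about 20 µM)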; actives 0.13% (n = 97,000); AID 693; in the data active means inhibition above about 34%, passing the limit was not always enough
PLK1 inh: inhibitors of human PLK1 kinase; P53350; recombinant PLK1 kinase, TR-FRET peptide phosphorylation; inhibition, % at 10 µM; actives 0.53% (n = 97,000); AID 619;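 active means inhibition of 50% or more in the single-concentration screen; inactive means inhibition below 50%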;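 further: 0% = DMSO max control and 100% = H-89 dihydrochloride min control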
PBD redox DR: generates H2O2 by redox cycling, flagging false Plk1 PBD hits; shares compounds with PLK1 PBD inh; redox cycling H2O2 generation, DTT, counter-screen; EC50, µM; 120 tested, under 10 active; AID 876
PTPN22 act conf: LYP (PTPN22) phosphatase activation confirmation; shares compounds with PTPN22 act; Recombinant LYP, DIFMUP fluorescence; zero set by plate's median compound well; activation, % at 2 µM; 100 tested, under 10 active
* = called active by the depositor; i = inactive; / = not tested or not shown. Most compounds without a hit are left out; they make up all but 2% or so of the library. Unless noted, how the calls were made is not given here.

SMILES	PTPN22 inh 2	HIV Rev-RRE inh	EphB4 antag	PTPN22 act	PLK1 PBD inh	PLK1 inh	PTPN22 act conf	others
Cc1c(-c2nc(N)nc(Nc3ccccc3)n2)oc2ccccc12	-37	-5	-10	37*	1	-12	-1
Cc1ccc(C2CC(c3ccco3)n3ncnc3N2)cc1 (stereo not given)	8	5	2	-9	-4	-2	/
CCCC(=O)N(CCN(C(=O)CCC)c1ccccc1)c1ccccc1	3	-3	-9	-8	-20	-7	/
CN(C)NC(=S)Nc1ccc2nc(-c3ccccn3)c(-c3ccccn3)nc2c1	6	19	-4	-2	19	-8	/
Cc1ccccc1NS(=O)(=O)c1cc(C(=O)NCc2ccco2)ccc1C	6	4	1	-8	38*	-3	/	PBD redox DR=>50
O=C(c1ccccn1)N(Cc1cc2ccccc2[nH]c1=O)C1CCCCC1	-40	-1	-5	41*	9	-10	-3
O=C(CCn1c(=O)[nH]c2ccsc2c1=O)N1CCN(Cc2ccc3c(c2)OCO3)CC1	-40	-1	-6	45*	6	-12	-2
COC(=O)c1sccc1NC(=O)c1ccc(C)s1	-50	1	-5	43*	-12	-1	2
COc1ccc2[nH]c(=O)c(NC(N)=S)nc2c1	3	5	7	-5	0	-2	/
Cc1ccc(C2C(C#N)=C(N)Oc3c2c(=O)n(C)c(=O)n3C)cc1 (stereo not given)	-11	7	-5	15	-19	-14	/
Cc1[nH]n(-c2ccccc2)c(=O)c1C1(C(F)(F)F)C(=O)N(c2ccc(F)cc2)C2=C1C(=O)CC(C)(C)C2 (stereo not given)	8	5	6	-7	-11	-7	/
CC(C)CN(CC(C)C)C(=O)CS(=O)(=O)Cc1ccccc1	-12	1	1	9	20	-10	/
N#Cc1nc(COc2ccccc2F)oc1NCCc1ccccc1	6	12	-5	-6	-39	-7	/
CCOC(=O)C1=C(CSc2nc(-c3ccccc3)ccc2C#N)OC(N)=C(C#N)C1c1ccccc1 (stereo not given)	-41	27	-4	39*	-9	-7	-3
O=C(CN1C(=O)c2ccccc2C1=O)N1CCN(c2nnc(-c3ccccc3)c3ccccc23)CC1	8	-1	-5	-9	47*	-13	/	PBD redox DR=>50
CC(C)(C)NCCCCOc1ccc(F)cc1	-43	8	-8	40*	14	-10	-2
CCc1ccccc1NC(=O)CC(O)(C(=O)OC)C(F)(F)F (stereo not given)	-37	1	-6	37*	-10	8	-4
c1ccc(-c2nnc(SCCC3OCCCO3)o2)cc1	-42	-1	1	47*	16	-17	-2
CS(=O)(=O)c1cnc(-c2ccccc2)nc1Oc1ccc(F)cc1	-36	-4	0	42*	-19	-15	-9
Cc1nc(C)c(C(=O)OCC(=O)N2CCN(c3ccccc3)CC2)s1	-37	-1	-11	40*	8	-11	4
Cc1ccc(N(CC(=O)NCc2ccc(F)cc2)S(=O)(=O)c2cccs2)cc1	8	15	4	-5	23	1	/
COC(=O)[C@H](Cc1ccccc1)NC(=O)NCc1ccc(S(N)(=O)=O)cc1	-48	15	-8	44*	-2	-4	6
COc1ccc(CN(Cc2cc3cc(OC)c(OC)cc3[nH]c2=O)C(=O)NC2CCCCC2)cc1	-4	6	2	2	23	-14	/
COCCCNC(=O)c1ccc(CS(=O)(=O)Cc2cccc(C)c2)o1	-41	2	-2	37*	4	1	8
CCC(=O)NC(C)C(c1cccs1)N1CCN(c2ccccc2)CC1 (stereo not given)	-48	5	1	43*	21	-14	4
SMILES	PTPN22 inh 2	HIV Rev-RRE inh	EphB4 antag	PTPN22 act	PLK1 PBD inh	PLK1 inh	PTPN22 act conf	others
O=C(O)CCn1[nH]c(=O)c2ccccc2c1=O	-36	7	9	37*	2	-10	8
CCOC(=O)C1=C(c2ccccc2)N=c2s/c(=C\c3cccc(O)c3)c(=O)n2C1c1cccs1 (stereo not given)	0	9	-6	2	-4	1	/
CCOC(=O)CC(NC(=O)c1ccc(C)cc1)c1ccc(C)cc1 (stereo not given)	-16	-1	-13	18	-2	-9	/
O=C(c1cc2ccccc2oc1=O)N1CCN(c2ncccn2)CC1	1	10	6	1	-6	-5	/
COc1cc2nc(SCC(N)=O)n(CCC3=CCCCC3)c(=O)c2cc1OC	-42	-8	-7	41*	-10	-12	-3
COc1ccc(C(C)C)cc1S(=O)(=O)Nc1ccc(Cl)cn1	-39	4	0	35	47*	-14	/	PBD redox DR=>50
CCOc1ccc(CN2CCNC(=O)C2CC(=O)OC)cc1 (stereo not given)	-38	1	-7	37*	19	-8	-5
CCOC(=O)c1c(NC(=O)c2ccc(N3C(=O)C4C5C=CC(C5)C4C3=O)cc2)sc2c1CCCC2 (stereo not given)	-4	-4	-2	2	-14	5	/
CCOC(=O)c1ccc(N=C2S/C(=C\c3cc(C)n(-c4cccnc4)c3C)C(=O)N2C)cc1	4	-10	3	-1	-8	-12	/
O=C(O)c1cccc(NC(=S)NC(=O)C(c2ccccc2)c2ccccc2)c1	3	3	0	1	32	-10	/
COc1ccccc1NC(=O)c1ccc(-n2cccn2)nc1	-2	-3	4	5	-19	-9	/
c1ccc2c(c1)ncn2Cc1nnc2sc(-c3ccncc3)nn12	-56	2	0	51*	-1	-14	7
CC1CC(C)CN(Cc2nc(N)nc(Nc3ccc4ccccc4c3)n2)C1 (stereo not given)	2	0	-9	-3	17	-7	/
S=c1[nH]ncn1-c1ccccn1	-49	1	-8	46*	-22	-9	-4
COc1ccc(CC2NCCC3(O)CCCCC23)cc1 (stereo not given)	0	3	-3	-1	39*	-16	/	PBD redox DR=>50
C=CCn1c(SCC(=O)Nc2c(C)nn(Cc3ccccc3)c2C)nnc1C(O)c1ccccc1 (stereo not given)	-49	-4	-5	43*	-16	-10	-1
CN(C)c1ccc(/C=C/C=C2/SC(=S)N(c3ccccc3)C2=O)cc1	-38	i	-11	40*	-16	-8	0
Cc1cc(F)ccc1NCc1cccnc1	-36	2	-1	38*	18	-8	6
O=C(CCNS(=O)(=O)c1cccs1)Nc1ccccc1F	-38	6	-2	42*	6	-9	-4
COC(=O)c1ccc2c(c1O)C(=O)c1ccccc1C2=O	-48	0	-1	46*	-6	-1	3
N/C(=N\OC(=O)c1ccc(Cl)cc1)c1nonc1N	8	2	-3	-2	-7	-5	/

High-throughput results from PubChem BioAssay.
